According to ChEMBL document CHEMBL1240487, “Discovery of a potent, selective, and orally bioavailable pyridinyl-pyrimidine phthalazine aurora kinase inhibitor” (J Med Chem, 2010):

Columns and labels:
[1] = target: T1, Aurora kinase A/Targeting protein for Xklp2 (Homo sapiens, UniProt O14965); test: Inhibition of Aurora A/TPX2 (1-43) by HTRF assay; type: protein-complex assay
T1 sequence (O14965 whole entry): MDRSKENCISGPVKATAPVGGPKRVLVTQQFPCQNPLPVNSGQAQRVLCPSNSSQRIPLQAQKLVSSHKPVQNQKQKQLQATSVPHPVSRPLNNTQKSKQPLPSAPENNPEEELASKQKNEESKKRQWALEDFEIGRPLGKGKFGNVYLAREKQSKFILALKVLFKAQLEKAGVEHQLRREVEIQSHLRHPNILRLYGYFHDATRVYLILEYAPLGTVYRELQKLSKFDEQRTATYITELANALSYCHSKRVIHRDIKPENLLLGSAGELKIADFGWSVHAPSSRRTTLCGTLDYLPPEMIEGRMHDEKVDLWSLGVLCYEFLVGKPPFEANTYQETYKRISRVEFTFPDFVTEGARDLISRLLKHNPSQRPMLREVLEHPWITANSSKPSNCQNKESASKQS
T1 sequence (Q9ULW0 whole entry): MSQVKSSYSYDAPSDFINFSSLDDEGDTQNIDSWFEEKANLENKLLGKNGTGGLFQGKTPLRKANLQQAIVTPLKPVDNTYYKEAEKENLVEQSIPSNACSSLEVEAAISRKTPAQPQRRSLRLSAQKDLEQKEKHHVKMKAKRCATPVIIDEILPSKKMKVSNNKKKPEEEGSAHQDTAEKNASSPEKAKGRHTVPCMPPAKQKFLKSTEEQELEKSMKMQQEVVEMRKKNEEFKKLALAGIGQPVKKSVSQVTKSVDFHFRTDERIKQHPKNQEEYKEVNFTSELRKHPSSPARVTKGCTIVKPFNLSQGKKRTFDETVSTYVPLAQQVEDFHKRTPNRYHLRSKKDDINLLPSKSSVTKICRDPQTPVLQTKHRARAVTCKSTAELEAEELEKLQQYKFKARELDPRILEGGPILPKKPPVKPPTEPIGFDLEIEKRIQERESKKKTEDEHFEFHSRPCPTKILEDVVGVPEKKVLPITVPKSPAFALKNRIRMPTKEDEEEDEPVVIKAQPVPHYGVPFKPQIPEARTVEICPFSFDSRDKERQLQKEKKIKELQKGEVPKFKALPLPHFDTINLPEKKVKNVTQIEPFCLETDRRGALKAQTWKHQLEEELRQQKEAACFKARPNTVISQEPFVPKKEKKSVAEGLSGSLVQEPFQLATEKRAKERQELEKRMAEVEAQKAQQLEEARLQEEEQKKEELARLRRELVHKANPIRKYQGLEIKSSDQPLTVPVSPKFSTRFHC
In short: (§1)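 Enzyme inhibition was run with ATP at its Km for each kinase. Values are averages of at least two determinations.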

[2] = target: Insulin-like growth factor 1 receptor (Homo sapiens, UniProt P08069); test: Inhibition of IGFR1 by HTRF assay; in short: as §1
Sequence of Insulin-like growth factor 1 receptor (P08069 31-736 limits assumed): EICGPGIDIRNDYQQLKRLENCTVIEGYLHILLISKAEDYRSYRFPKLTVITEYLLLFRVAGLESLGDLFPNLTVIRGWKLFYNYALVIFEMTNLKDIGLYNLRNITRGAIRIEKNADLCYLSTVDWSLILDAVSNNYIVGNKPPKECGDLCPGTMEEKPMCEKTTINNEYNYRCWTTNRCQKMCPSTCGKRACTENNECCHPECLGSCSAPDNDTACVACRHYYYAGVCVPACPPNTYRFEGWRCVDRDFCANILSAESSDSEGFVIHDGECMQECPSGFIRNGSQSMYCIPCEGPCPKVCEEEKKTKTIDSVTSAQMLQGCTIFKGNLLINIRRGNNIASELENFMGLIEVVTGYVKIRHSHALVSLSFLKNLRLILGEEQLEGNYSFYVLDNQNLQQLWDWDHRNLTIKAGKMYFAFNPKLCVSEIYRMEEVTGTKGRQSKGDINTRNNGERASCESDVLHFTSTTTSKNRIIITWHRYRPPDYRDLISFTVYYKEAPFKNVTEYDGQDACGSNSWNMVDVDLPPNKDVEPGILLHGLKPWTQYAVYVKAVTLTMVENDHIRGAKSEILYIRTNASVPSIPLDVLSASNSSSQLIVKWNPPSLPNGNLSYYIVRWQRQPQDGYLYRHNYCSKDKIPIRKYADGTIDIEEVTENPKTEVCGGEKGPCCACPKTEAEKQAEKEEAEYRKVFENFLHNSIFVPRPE
Sequence of Insulin-like growth factor 1 receptor (P08069 741-1367 limits assumed): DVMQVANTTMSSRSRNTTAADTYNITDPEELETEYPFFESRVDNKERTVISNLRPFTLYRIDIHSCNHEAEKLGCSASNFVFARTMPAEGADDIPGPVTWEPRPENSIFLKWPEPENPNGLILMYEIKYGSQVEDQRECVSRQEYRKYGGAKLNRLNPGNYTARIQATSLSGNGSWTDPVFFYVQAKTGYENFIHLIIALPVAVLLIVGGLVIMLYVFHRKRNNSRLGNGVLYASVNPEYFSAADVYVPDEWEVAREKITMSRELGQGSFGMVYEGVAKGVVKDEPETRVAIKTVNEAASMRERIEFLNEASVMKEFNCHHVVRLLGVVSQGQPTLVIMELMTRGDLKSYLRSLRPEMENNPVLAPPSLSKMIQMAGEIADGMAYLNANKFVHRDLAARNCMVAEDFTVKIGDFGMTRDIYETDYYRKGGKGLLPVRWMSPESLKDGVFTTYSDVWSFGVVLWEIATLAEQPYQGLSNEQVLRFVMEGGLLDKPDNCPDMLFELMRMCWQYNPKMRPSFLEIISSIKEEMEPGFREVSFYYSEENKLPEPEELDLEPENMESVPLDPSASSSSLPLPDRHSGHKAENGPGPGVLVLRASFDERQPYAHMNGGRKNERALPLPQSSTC

[3] = target: Tyrosine-protein kinase JAK2 (Homo sapiens, UniProt O60674); test: Inhibition of Jak2 by HTRF assay; in short: as §1
Sequence of Tyrosine-protein kinase JAK2 (O60674 whole entry): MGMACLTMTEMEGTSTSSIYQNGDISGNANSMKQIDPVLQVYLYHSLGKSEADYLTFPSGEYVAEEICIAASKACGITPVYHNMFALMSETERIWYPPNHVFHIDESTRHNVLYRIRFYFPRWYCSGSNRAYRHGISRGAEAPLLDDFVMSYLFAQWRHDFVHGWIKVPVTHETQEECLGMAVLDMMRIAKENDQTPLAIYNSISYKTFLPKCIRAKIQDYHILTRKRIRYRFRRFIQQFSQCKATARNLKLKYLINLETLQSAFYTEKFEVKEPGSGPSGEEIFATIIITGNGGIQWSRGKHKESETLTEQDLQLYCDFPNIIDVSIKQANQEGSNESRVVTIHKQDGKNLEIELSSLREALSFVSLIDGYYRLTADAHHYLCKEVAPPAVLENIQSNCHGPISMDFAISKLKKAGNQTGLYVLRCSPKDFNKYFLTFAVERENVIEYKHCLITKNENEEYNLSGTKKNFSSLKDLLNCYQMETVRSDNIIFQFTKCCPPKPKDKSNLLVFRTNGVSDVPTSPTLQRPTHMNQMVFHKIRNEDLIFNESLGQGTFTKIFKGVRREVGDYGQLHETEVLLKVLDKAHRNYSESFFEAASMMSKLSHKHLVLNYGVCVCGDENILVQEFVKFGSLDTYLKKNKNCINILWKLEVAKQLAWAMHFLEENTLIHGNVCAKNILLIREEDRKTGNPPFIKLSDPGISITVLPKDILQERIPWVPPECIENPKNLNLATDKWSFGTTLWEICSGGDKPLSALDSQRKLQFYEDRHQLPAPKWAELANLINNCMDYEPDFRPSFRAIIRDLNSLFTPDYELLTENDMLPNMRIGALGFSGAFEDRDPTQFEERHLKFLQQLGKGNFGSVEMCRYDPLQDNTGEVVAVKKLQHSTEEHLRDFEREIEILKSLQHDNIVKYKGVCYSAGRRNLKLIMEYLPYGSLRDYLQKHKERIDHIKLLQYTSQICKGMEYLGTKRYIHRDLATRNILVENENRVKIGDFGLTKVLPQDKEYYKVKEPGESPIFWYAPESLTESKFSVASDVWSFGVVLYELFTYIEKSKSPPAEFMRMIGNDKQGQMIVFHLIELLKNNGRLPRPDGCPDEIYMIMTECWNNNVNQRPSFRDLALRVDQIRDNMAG

[4] = target: T2, Tyrosine-protein kinase JAK3 (Homo sapiens, UniProt P52333); test: Inhibition of Jak3 by HTRF assay; in short: as §1
T2 sequence (P52333 whole entry): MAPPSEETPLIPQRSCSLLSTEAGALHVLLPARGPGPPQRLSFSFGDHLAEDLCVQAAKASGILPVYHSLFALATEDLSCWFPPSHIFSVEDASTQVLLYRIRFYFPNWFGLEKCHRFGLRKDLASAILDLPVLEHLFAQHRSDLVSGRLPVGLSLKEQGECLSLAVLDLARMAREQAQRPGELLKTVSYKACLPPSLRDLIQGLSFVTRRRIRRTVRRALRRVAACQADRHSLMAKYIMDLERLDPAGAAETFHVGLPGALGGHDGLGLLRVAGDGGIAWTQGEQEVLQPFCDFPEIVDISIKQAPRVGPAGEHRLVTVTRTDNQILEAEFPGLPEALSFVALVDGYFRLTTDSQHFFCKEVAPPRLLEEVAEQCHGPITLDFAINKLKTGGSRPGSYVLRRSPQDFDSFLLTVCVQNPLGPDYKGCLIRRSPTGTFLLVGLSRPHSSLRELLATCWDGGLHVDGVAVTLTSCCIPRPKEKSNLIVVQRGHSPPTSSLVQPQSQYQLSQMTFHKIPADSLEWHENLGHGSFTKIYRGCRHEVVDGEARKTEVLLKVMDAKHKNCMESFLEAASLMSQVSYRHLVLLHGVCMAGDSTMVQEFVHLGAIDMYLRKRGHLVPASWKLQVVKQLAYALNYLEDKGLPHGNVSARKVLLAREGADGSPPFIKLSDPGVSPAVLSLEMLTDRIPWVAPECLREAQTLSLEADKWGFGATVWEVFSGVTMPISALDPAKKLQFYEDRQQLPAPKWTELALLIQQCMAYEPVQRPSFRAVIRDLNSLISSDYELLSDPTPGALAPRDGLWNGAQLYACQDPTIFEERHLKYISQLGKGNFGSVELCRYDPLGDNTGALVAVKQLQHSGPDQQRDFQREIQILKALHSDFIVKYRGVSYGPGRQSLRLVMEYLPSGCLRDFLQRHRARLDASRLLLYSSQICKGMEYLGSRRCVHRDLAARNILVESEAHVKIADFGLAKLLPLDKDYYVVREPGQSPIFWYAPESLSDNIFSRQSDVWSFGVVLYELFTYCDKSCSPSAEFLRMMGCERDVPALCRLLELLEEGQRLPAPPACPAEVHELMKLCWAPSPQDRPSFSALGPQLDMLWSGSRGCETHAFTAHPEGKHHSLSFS

[5] = target: Mitogen-activated protein kinase 9 (Homo sapiens, UniProt P45984); test: Inhibition of JNK2 by HTRF assay; in short: as §1
Sequence of Mitogen-activated protein kinase 9 (P45984 whole entry): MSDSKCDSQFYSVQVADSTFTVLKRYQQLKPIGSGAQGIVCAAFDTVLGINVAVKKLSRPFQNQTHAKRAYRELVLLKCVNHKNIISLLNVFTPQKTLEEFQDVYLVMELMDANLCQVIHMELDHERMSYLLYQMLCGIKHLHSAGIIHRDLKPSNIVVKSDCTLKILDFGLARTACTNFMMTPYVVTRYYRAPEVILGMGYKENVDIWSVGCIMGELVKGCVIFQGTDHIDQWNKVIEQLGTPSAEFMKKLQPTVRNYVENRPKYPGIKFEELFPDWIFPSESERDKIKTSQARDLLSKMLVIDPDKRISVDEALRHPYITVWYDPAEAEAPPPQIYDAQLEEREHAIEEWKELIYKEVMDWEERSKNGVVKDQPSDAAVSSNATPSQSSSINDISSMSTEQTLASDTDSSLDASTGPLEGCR

[6] = target: Ribosomal protein S6 kinase beta-1 (Homo sapiens, UniProt P23443); test: Inhibition of p70s6k by HTRF assay; in short: as §1
Sequence of Ribosomal protein S6 kinase beta-1 (P23443 whole entry): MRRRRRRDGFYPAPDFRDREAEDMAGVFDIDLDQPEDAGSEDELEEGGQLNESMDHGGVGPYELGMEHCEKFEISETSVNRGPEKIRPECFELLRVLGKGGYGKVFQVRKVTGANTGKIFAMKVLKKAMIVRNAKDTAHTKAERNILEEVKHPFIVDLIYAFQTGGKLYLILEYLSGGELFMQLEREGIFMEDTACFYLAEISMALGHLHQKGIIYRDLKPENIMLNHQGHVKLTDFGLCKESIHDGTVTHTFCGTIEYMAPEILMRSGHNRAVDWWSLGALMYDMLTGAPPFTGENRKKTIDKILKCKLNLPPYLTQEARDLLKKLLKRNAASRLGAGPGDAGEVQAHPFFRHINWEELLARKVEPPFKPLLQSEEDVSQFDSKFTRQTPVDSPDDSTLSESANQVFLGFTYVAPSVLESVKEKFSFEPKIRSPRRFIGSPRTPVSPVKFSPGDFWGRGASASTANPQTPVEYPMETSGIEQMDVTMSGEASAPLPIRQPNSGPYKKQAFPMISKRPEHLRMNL

[7] = target: Mitogen-activated protein kinase 3 (Homo sapiens, UniProt P27361); test: Inhibition of Erk1 by HTRF assay; in short: as §1
Sequence of Mitogen-activated protein kinase 3 (P27361 whole entry): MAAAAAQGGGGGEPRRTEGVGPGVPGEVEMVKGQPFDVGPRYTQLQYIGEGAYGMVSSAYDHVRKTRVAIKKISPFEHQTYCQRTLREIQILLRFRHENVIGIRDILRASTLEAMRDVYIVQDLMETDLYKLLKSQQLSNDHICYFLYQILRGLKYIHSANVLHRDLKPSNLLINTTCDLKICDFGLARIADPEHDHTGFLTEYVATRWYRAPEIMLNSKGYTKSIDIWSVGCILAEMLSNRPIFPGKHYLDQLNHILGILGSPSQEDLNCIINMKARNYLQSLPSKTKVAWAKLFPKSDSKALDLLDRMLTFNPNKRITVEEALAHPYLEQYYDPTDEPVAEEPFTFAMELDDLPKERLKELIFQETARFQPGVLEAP

[8] = target: RAC-alpha serine/threonine-protein kinase (Homo sapiens, UniProt P31749); test: Inhibition of PKBalpha by HTRF assay; in short: as §1
Sequence of RAC-alpha serine/threonine-protein kinase (P31749 whole entry): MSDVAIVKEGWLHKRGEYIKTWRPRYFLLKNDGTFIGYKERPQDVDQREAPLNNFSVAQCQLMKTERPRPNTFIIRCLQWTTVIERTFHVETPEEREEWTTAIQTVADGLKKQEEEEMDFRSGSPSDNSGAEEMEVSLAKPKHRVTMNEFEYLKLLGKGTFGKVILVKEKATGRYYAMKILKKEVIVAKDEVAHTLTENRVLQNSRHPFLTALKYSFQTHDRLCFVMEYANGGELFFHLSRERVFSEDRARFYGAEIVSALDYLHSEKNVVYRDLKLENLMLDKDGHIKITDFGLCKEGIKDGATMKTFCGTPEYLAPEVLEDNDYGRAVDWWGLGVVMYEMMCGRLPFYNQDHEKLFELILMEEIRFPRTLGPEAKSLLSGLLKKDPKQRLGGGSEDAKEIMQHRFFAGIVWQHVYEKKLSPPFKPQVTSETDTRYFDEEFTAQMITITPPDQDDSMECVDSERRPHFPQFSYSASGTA

| Compound | IC50 [1] [µM] | IC50 [2] [µM] | IC50 [3] [µM] | IC50 [4] [µM] | IC50 [5] [µM] | IC50 [6] [µM] | IC50 [7] [µM] | IC50 [8] [µM] |
| --- | --- | --- | --- | --- | --- | --- | --- | --- |
| CNc1nccc(-c2cccnc2Oc2ccc(NC(=O)c3cccc(C(F)(F)F)c3)cc2C)n1 | 0.586 | > 8 | > 8 | > 8 | > 8 | > 8 | > 8 | > 8 |
| CNc1nccc(-c2cccnc2Oc2ccc(NC(=O)c3ccccc3Nc3ccccc3)cc2)n1 | 0.016 | > 1 | > 1 | > 1 | > 1 | > 1 | > 1 | > 1 |
| CNc1nccc(-c2cccnc2Oc2ccc(Nc3nnc(-c4ccc(F)cc4)c4ccccc34)cc2)n1 | 0.041 | > 25 | > 25 | > 25 | > 25 | > 25 | > 25 | > 25 |
